What was measured:
[1] = target: Opioid receptor (mu and kappa) (Cavia porcellus, UniProt P41144+P97266); experiment: Opioid receptor activity in guinea pig ileum; assay type: functional, tissue-based
Method in brief: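 Isolated guinea pig ileum in tissue bath, agonist dose-response curves. When norbinaltorphimine was used, the antagonist was added 10 min before the agonist dose-response determination.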

Cavia porcellus = species on record: Cavia porcellus; experiment: Potency was evaluated in guinea pig ileum relative to Dynorphin A.; assay type: functional
Method in brief: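 Isolated guinea pig ileum; agonist dose–response curves were determined. In the experiments using norbinaltorphimine, the antagonist was added to the tissue bath 10 min before the agonist dose–response curve was run.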

[2] = target: Kappa-type opioid receptor (Cavia porcellus, UniProt P41144); experiment: Inhibition of [3H]- bremazocine to opioid receptor kappa of guinea pig […] membranes was determined
Method in brief: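 Guinea pig cerebellar membranes labelled with [3H]bremazocine at 4 °C with bestatin and 100 nM DAMGO present. Nonspecific binding defined with 1 μM Dyn A-(1-13)NH2. Ki from Cheng-Prusoff using KD 0.0549 nM for [3H]bremazocine.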

[3] = target: Delta-type opioid receptor (Rattus norvegicus, UniProt P33533); experiment: Inhibition of [3H]DPDPE to opioid receptor delta of rat fore brain membranes was determined; assay type: cell membranes, Membrane
Method in brief: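 [3H]DPDPE displacement from rat forebrain membranes at 4 °C, peptidase inhibitors included. Nonspecific binding taken with 10 μM unlabeled DPDPE. Cheng-Prusoff Ki using KD 7.63 nM.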

Mu-type opioid receptor = Mu-type opioid receptor (Rattus norvegicus, UniProt P33535); experiment: Inhibition of [3H]DAMGO to opioid receptor mu of rat fore brain membranes was determined; assay type: cell membranes, Membrane
Method in brief: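 Rat forebrain membranes with [3H]DAMGO at 4 °C in presence of peptidase inhibitors. Nonspecific binding defined by 10 μM levorphanol. Ki derived via Cheng-Prusoff, KD 0.314 nM.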

Mu-type opioid receptor, sequence (P33535 whole entry): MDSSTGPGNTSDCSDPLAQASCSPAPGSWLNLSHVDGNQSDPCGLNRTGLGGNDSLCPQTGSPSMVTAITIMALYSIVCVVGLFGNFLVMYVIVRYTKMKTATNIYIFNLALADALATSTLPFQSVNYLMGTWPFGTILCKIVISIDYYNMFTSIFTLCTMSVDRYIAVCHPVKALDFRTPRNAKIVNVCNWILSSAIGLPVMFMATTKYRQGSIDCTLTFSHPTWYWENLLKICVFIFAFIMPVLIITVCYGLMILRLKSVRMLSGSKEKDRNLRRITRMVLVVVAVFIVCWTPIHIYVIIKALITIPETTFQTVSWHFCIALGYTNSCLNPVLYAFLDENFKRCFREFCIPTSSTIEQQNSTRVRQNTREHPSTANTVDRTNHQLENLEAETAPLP
Delta-type opioid receptor, sequence (P33533 whole entry): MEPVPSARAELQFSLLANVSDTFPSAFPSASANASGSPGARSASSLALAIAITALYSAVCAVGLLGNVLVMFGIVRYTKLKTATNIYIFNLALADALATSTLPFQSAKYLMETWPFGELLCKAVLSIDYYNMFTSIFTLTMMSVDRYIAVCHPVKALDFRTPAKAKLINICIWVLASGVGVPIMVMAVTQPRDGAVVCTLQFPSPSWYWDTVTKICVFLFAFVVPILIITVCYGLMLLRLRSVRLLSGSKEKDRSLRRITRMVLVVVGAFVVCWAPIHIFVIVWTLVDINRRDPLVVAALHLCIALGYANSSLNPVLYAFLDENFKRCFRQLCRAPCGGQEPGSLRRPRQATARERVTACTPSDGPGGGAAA
Kappa-type opioid receptor, sequence (P41144 whole entry): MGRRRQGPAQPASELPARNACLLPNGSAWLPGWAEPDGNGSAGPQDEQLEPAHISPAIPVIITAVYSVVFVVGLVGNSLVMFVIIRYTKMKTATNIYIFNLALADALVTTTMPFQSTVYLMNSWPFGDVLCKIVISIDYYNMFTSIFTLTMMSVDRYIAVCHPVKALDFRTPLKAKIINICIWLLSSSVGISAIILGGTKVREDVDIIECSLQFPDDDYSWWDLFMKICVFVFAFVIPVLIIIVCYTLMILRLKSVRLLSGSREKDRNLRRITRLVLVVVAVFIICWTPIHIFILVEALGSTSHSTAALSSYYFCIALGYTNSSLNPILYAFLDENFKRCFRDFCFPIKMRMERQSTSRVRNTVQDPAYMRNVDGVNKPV

Row | Molecule | IC50 [1] [nM] | Relative potency (Cavia porcellus) [%] | Ki [2] [nM] | Ki [3] [nM] | Ki (Mu-type opioid receptor) [nM]
1 | CC[C@H](C)[C@H](NC(=O)[C@H](CCCN=C(N)N)NC(=O)[C@H](CCCN=C(N)N)NC(=O)[C@H](CC(C)C)NC(=O)[C@H](Cc1ccccc1)NC(=O)CNC(=O)CNC(=O)[C@@H](N)Cc1ccc(O)cc1)C(=O)N[C@@H](CCCN=C(N)N)C(=O)N1CCC[C@H]1C(=O)N[C@@H](CCCCN)C(=O)N[C@@H](CC(C)C)C(=O)N[C@@H](CCCCNC(C)=O)C(N)=O | 0.19 | 126 | 0.15 | 4.6 | 0.061
2 | CC[C@H](C)[C@H](NC(=O)[C@H](CCCN=C(N)N)NC(=O)[C@H](CCCN=C(N)N)NC(=O)[C@H](CC(C)C)NC(=O)[C@H](Cc1ccccc1)NC(=O)CNC(=O)CNC(=O)[C@@H](N)Cc1ccc(O)cc1)C(=O)N[C@@H](CCCN=C(N)N)C(=O)N1CCC[C@H]1C(=O)N[C@@H](CCCCN)C(=O)N[C@@H](CC(C)C)C(=O)N[C@@H](CCCCN)C(N)=O | 0.24 | 100 | 0.023 | 1.9 | 0.4
3 | CC[C@H](C)[C@H](NC(=O)[C@H](CCCN=C(N)N)NC(=O)[C@H](CCCN=C(N)N)NC(=O)[C@H](CC(C)C)NC(=O)[C@H](Cc1ccccc1)NC(=O)CNC(=O)CNC(=O)[C@@H](N)Cc1ccc(O)cc1)C(=O)N[C@@H](CCCN=C(N)N)C(=O)N1CCC[C@H]1C(=O)N[C@@H](CCCCNC(C)=O)C(=O)N[C@@H](CC(C)C)C(=O)N[C@@H](CCCCN)C(N)=O | 0.16 | 148 | 0.053 | 0.45 | 0.03
4 | CC[C@H](C)[C@H](NC(=O)[C@H](CCCN=C(N)N)NC(=O)[C@H](CCCN=C(N)N)NC(=O)[C@H](CC(C)C)NC(=O)[C@H](Cc1ccccc1)NC(=O)CNC(=O)CNC(=O)[C@@H](N)Cc1ccc(O)cc1)C(=O)N[C@@H](CCCCNC(C)=O)C(=O)N1CCC[C@H]1C(=O)N[C@@H](CCCCN)C(=O)N[C@@H](CC(C)C)C(=O)N[C@@H](CCCCN)C(N)=O | 0.26 | 91 | 0.0042 | 1.3 | 0.043
5 | H-YGGFLK(Ac)RIRPKLK-NH2 | 0.64 | 37 | 0.024 | 0.42 | 0.018
6 | H-YGGFLKRIRPKLK-NH2 [listing 1 of 2 here] | 0.25 | 94 | – | – | –
7 | H-YGGFLKRIRPKLK-NH2 [listing 2 of 2 here] | – | – | 0.02 | 5.9 | 0.075
8 | H-YGGFLRK(Ac)IRPKLK-NH2 | 0.34 | 69 | 0.14 | 1.1 | 0.18
9 | H-YGGFLRKIRPKLK-NH2 [listing 1 of 2 here] | 0.19 | 122 | – | – | –
10 | H-YGGFLRKIRPKLK-NH2 [listing 2 of 2 here] | – | – | 0.021 | 1.6 | 0.055
11 | H-YGGFLRRIKPKLK-NH2 [listing 1 of 2 here] | 0.27 | 89 | – | – | –
12 | H-YGGFLRRIKPKLK-NH2 [listing 2 of 2 here] | – | – | 0.0067 | 1.9 | 0.046

Reference: ChEMBL document CHEMBL1125361, “Effect of modification of the basic residues of dynorphin A-(1-13) amide on kappa opioid receptor selectivity and opioid activity” (J Med Chem, 1992)
